# From PubChem
# Compounds with a hit are over-represented: about 2.6% of the library has one in this group of screens.
# PHOSPHO1 block: inhibitors of human PHOSPHO1 phosphatase; recombinant PHOSPHO1, absorbance phosphatase assay; inhibition, % at 13.3 µM; AID 1565; 290,000 tested, 1.1% active; in the data active means inhibition above about 60%
# Target sequence (Q8TCT1 whole entry, looked up): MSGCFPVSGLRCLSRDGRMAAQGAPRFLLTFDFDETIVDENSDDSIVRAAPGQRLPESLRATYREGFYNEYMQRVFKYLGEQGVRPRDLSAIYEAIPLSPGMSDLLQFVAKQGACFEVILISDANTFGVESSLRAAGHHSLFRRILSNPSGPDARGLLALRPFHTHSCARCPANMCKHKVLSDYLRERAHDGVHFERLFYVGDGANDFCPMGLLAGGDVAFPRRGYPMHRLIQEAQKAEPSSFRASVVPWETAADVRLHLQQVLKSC
# ARFGAP1 inhibitor: inhibitors of rat ARFGAP1; AID 651572; inhibition, % at 16.5 µM; Arfgap1-stimulated ARF1 GTP hydrolysis, GDP FP detection; 360,000 tested, 0.26% active; Q62848;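 active means inhibition above a per-plate limit, mean inhibition of low control wells plus 3 SD, cut at about 25% in these data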
# Target sequence (Q62848 1-136 limits assumed): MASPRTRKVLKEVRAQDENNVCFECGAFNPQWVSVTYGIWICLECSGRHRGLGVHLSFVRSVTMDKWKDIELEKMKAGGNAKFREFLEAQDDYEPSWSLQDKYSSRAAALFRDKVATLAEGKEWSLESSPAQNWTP
#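 Material: rat Arfgap1 GAP domain (His6, aa 1-136), purified enzyme. Also added: human ARF1(Δ1-17)-GTP substrate. Compound dosing: 16.5 µM single point, 1.26% DMSO. Timing: enzyme reaction 120 min at 25 °C after 20 min preincubation. Signal: GDP detection by fluorescence polarization. Read-out basis: percent inhibition of GAP-stimulated GDP formation, scaled between DMSO and no-Arfgap1 medians.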
# IMP-1 inh: blocks Pseudomonas aeruginosa IMP-1 metallo-beta-lactamase. inhibition, % at 5.6 µM. 290,000 tested, 0.45% active. purified IMP-1, nitrocefin hydrolysis, epi-absorbance fluorescence;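 active means inhibition above the mean plus 3 SD of all compounds in the same screening run, cut at about 4.5% in these data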
#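 Assay system: purified recombinant IMP-1 beta-lactamase. Input: IMP-1 0.2 nM before substrate addition. Buffer or medium: Zinc- and detergent-supplemented HEPES buffer, pH 7.1. Schedule: 25 °C, 15 min preincubation, 25 min reaction. Signal: Epi-absorbance fluorescence, 480 nm excitation, 530 nm emission. Evaluation: percent inhibition from optical density relative to buffer-blank wells.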
# Calb FLC: C. albicans growth modulation with fluconazole. C. albicans CaCi-2 (fluconazole-resistant clinical isolate) + fluconazole, Alamar Blue growth, 48 h. growth inhibition, % (concentration not given with the values). 300,000 tested, 0.57% active. AID 1979;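 active means growth inhibition above about 58% in most replicates, limit read from the data, passing the limit was not always enough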;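 further: all wells also contain fluconazole at 8 µg/ml as a sub-toxic cotreatment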
# VIM-2 inhibitor: inhibitors of Pseudomonas aeruginosa VIM-2 metallo-beta-lactamase; purified VIM-2, nitrocefin hydrolysis, epi-absorbance fluorescence; AID 1527; 290,000 tested, 0.89% active; inhibition, % at 5.6 µM;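 active means inhibition above the mean of all tested compounds plus 3 SD, cutoff set per screening run, cut at about 7.5% in these data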;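 further: red hydrolysis product quenches plate fluorescence so inhibitors raise well fluorescence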
# ASAP1 inh: ASAP1 ArfGAP inhibition | ASAP1-stimulated ARF1 GTP hydrolysis, GDP FP detection | inhibition, % at 16.5 µM | 360,000 tested, 0.19% active | AID 624377; in the data active means inhibition above about 25%
# A number is an active result; n = inactive; x = no result given; ! = not confirmed by another sample.
SMILES,PHOSPHO1 block,ARFGAP1 inhibitor,IMP-1 inh,Calb FLC,VIM-2 inhibitor,ASAP1 inh
O=S(=O)(c1ccc2nc(-c3ccco3)c(-c3ccco3)nc2c1)N1CCOCC1,65,n,n,n,n,n
CCOC(=O)c1ccc(Oc2nc(NC(C)(C)C)nc(N(C)C)n2)cc1,n,n,n,91,n,n
Cc1ccc(NC(=O)CSc2nnc(-c3ccco3)c(-c3ccco3)n2)cc1,60,n,n,n,n,n
OC(c1ccccc1)(c1ccccc1)C1CCN(CCCOc2ccc(-c3cccnc3)cc2)CC1,x,n,x,x,x,n
COc1ccc(-c2ccccc2)c2oc(-c3ccco3)cc(=O)c12,x,x,x,n,x,x
Cc1ccc(-c2csc3nc4c5ccccc5c(NCCCN5CCOCC5)nn4c(=O)c23)cc1,n,x,n,n,n,x
COCC(=O)N(C)[C@H]1C[C@H]2c3[nH]c4c(-c5ccccc5)cccc4c3CCN2C(=O)[C@H]1[C@H](C)O,x,n,x,x,x,n
Cc1ccc(C(=O)n2cnnc2N)cc1,n,n,n,n,n,n
Cc1cc(NC(c2ccc(Cl)cc2)c2ccc3cccnc3c2O)no1 (configuration not stated),n,n,n,101,n,n
COc1cccc(CNS(=O)(=O)c2cc(Br)ccc2Br)c1OC,x,n,x,x,x,n
COC(=O)C1=C(C)N(Cc2cccc(C(F)(F)F)c2)C(=NCc2ccc(C(F)(F)F)cc2)NC1c1ccccc1C(F)(F)F (configuration not stated),x,n,x,x,x,n
Cc1cc2ccccn2c1C(=O)c1ccc(Cl)cc1,63.9,n,n,n,n,n
CCOc1ccccc1C1C2=C(COC2=O)Nc2cc3c(cc21)OCO3 (configuration not stated),n,n,n,82.5,n,n
C/C(=N\N1C(=O)c2ccccc2NC1c1ccco1)c1ccccc1O (configuration not stated),n,n,n,n,n,n
CC(C)CCOc1cccc(OCC(=O)Nc2ccncc2)c1,n,n,n,108,n,n
CCCN1C(=O)S/C(=C\c2ccc(N3CCOCC3)o2)C1=O,n,n,5.9,n,n,n
N#Cc1c(NC(=S)NC(=O)c2ccccc2)sc2c1CCC2,n,n,n,n,n,n
O=C(C[C@@H]1CC[C@H](NC(=O)Cc2ccccn2)[C@@H](CO)O1)NCCc1ccccc1,x,n,x,x,x,n
CCCc1ccc(OCC(=O)Nc2cc(S(=O)(=O)CC)ccc2O)cc1,n,n,n,90,n,n
O=C(CSc1ccc(-c2ccccn2)nn1)Nc1cccc(F)c1,61.0,n,n,n,n,n
CCOC(=O)c1sc2cc([N+](=O)[O-])cc(SCC(=O)OC)c2c1N,99,n,n,n,n,n
C[N+](C)(C)c1ccc(/C=N/Nc2nc(Cl)c(C#N)c(Cl)c2Cl)cc1,n,n,n,n,10,n
COC(=O)[C@]12C[C@H](CC(=O)NCc3ccc(OC)c(OC)c3)C(=O)N(CCC3=CCCCC3)C1=C[C@H](COCc1ccccc1)O[C@@H]2C,x,n,x,x,x,n
COc1cccc(C2C(C(=O)Nc3nc4ccccc4s3)=C(C)NC3=C2C(=O)CC(C)(C)C3)c1OC (configuration not stated),n,n,n,n,n,n
Cc1nc(SCC(=O)c2ccccc2)c(C#N)c(-c2ccco2)c1C(=O)NCc1ccco1,n,n,5.0,n,n,n
SMILES,PHOSPHO1 block,ARFGAP1 inhibitor,IMP-1 inh,Calb FLC,VIM-2 inhibitor,ASAP1 inh
COc1cc(/C=C2\CCC/C(=C\c3ccc(O)c(OC)c3)C2=O)ccc1O,n,n,n,n,11,n
CCNC(=S)NNC(=O)CC(C)C,n,n,n,n,n,n
COC(=O)C1=C(C)N(Cc2ccccc2C(F)(F)F)C(=NCc2ccccc2)NC1c1cccc(C(F)(F)F)c1 (configuration not stated),x,n,x,x,x,n
COC(=O)C1=C(C)N(Cc2ccccc2C(F)(F)F)C(=NCc2ccc3c(c2)OCO3)NC1c1cccc(F)c1 (configuration not stated),x,n,x,x,x,n
COC(=O)[C@]12C[C@H](CC(=O)N3CCCC3)C(=O)N(CCC3=CCCCC3)C1=C[C@H](COCc1ccccc1)O[C@@H]2C,x,n,x,x,x,n
CCOC(=O)CNC(=O)N1C[C@H]2CON(C)[C@H]2C[C@H]1c1ccccc1Br,x,n,x,x,x,n
CCOC(=O)C1=C(CSc2nc3c(cc2C#N)CN(C)CC3)OC(N)=C(C#N)C1c1ccc(F)cc1 (configuration not stated),67,n,n,n,n,n
